In PMC4084622 (Journal of Medicinal Chemistry, 2014):
In brackets after ≈: the same amount, converted by molar mass. Read-outs that look alike come from different tables or passages of the source.

Legend:
[1] = tested on: M. tuberculosis; experiment: microbe, parasite or virus in culture; type: cell-based, Mycobacterium tuberculosis; conditions: for MIC: Mycobacterium tuberculosis
[2] = tested on: C. albicans; experiment: microbe, parasite or virus in culture; type: cell-based; conditions: Candida albicans
[3] = tested on: MCF-7; experiment: cells; type: cell-based; conditions: Homo sapiens, MCF7, read-out: MCF-7 IC50
[4] = tested on: E. coli; experiment: microbe, parasite or virus in culture; type: cell-based; conditions: Escherichia coli
[5] = tested on: B. subtilis; experiment: microbe, parasite or virus in culture; type: cell-based; conditions: Bacillus subtilis
[6] = tested on: S. aureus (MRSA USA300 strain); experiment: microbe, parasite or virus in culture; type: cell-based; conditions: Staphylococcus aureus, MRSA|USA300, read-out: Sa MIC, MRSA USA300 strain
[7] = tested on: S. cerevisiae; experiment: microbe, parasite or virus in culture; type: cell-based, Saccharomyces cerevisiae; conditions: for IC50: Saccharomyces cerevisiae
[8] = molecular target: malate dehydrogenase (Mycolicibacterium smegmatis, UniProt A0QVL2); experiment: Malate dehydrogenase activity, MTT reduction, M. smegmatis membranes; type: biochemical, Mycobacterium smegmatis
Sequence of malate dehydrogenase (A0QVL2 whole entry): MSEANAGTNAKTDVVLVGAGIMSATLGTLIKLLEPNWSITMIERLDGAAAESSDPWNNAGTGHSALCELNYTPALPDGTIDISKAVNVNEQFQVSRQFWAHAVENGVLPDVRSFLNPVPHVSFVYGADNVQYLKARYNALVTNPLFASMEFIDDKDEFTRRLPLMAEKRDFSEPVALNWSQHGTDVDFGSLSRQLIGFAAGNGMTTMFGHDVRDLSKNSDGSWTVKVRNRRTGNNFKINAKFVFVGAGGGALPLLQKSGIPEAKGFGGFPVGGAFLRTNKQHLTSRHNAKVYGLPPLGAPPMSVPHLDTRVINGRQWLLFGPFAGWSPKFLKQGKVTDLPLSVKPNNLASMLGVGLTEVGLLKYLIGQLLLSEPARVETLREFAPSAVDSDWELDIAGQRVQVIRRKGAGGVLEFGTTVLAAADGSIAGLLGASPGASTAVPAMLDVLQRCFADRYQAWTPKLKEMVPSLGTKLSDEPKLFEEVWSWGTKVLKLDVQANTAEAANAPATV

[9] = molecular target: M. tuberculosis cis-decaprenyl diphosphate synthase (Rv2361) (Mycobacterium tuberculosis, UniProt P9WFF7); experiment: cis-decaprenyl diphosphate synthase inhibition; type: biochemical
Sequence of M. tuberculosis cis-decaprenyl diphosphate synthase (Rv2361) (P9WFF7 whole entry): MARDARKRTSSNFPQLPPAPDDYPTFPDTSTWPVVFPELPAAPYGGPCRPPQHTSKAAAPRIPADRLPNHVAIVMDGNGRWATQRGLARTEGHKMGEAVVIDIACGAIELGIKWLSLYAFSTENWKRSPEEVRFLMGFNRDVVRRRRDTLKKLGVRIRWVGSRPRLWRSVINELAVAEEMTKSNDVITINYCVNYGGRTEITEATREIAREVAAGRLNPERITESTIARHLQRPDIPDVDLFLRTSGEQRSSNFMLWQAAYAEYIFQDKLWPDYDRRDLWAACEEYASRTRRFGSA

[10] = molecular target: T1, human SQS (Homo sapiens, UniProt P37268); experiment: Human SQS inhibition; type: biochemical
T1 sequence (P37268 1-417): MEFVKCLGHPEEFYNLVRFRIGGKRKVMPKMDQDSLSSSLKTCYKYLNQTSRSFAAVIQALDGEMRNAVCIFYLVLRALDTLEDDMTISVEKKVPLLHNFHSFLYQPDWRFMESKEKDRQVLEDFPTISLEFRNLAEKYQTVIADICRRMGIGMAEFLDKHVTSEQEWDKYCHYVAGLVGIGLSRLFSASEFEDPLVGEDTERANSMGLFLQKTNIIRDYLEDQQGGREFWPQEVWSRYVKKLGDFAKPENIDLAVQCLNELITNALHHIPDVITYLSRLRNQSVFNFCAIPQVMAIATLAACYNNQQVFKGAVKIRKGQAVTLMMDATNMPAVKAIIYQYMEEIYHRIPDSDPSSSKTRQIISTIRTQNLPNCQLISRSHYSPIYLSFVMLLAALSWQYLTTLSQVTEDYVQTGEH

[11] = molecular target: S. aureus farnesyl diphosphate synthase (FPPS) (Staphylococcus aureus, UniProt Q2FY48); experiment: biochemical
Sequence of S. aureus farnesyl diphosphate synthase (FPPS) (Q2FY48 1-293): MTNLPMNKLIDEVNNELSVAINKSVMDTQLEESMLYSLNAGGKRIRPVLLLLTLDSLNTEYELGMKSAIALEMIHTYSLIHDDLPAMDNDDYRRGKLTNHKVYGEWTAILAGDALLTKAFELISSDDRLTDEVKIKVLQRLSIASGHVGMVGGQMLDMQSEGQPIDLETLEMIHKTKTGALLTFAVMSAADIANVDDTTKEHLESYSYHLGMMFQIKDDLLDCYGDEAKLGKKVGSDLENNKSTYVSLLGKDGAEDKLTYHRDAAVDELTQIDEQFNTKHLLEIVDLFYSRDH

[12] = molecular target: T2, SaCrtM (Staphylococcus aureus, UniProt A9JQL9); experiment: SaCrtM inhibition; type: biochemical, S. aureus
T2 sequence (A9JQL9 1-287): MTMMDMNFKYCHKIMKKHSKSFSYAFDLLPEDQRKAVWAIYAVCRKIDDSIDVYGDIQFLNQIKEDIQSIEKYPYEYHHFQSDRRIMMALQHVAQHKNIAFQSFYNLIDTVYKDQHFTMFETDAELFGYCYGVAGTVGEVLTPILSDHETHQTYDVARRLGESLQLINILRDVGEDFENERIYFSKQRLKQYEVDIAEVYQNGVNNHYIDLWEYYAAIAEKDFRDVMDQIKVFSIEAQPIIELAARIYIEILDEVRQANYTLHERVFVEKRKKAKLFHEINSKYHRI

[13] = tested on: M. smegmatis cells, ΔpH; type: cell-based, Mycobacterium smegmatis
[14] = molecular target: M. smegmatis membrane dehydrogenases (NADH, deamino-NADH, succinate, lactate substrates); experiment: Dehydrogenase activities, MTT reduction, M. smegmatis membranes; type: biochemical, Mycobacterium smegmatis; conditions: in general (all substrates except malate)
[15] = molecular target: P. vivax geranylgeranyl diphosphate synthase (GGPPS) (Plasmodium vivax, UniProt A5K4U6); experiment: biochemical
Sequence of P. vivax geranylgeranyl diphosphate synthase (GGPPS) (A5K4U6 1-375): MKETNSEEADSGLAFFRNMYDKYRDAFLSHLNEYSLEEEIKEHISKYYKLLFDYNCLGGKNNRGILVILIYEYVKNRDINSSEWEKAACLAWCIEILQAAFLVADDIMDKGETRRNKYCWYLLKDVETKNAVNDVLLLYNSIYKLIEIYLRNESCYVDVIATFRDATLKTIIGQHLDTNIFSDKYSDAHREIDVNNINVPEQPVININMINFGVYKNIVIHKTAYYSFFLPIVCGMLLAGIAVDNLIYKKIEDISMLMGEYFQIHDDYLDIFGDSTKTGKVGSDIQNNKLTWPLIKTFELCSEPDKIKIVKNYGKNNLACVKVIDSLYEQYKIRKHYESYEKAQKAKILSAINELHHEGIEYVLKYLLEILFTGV

[16] = molecular target: M. tuberculosis cis-farnesyl diphosphate synthase (Rv1086) (Mycobacterium tuberculosis, UniProt P9WFF5); experiment: cis-farnesyl diphosphate synthase inhibition; type: biochemical
Sequence of M. tuberculosis cis-farnesyl diphosphate synthase (Rv1086) (P9WFF5 whole entry): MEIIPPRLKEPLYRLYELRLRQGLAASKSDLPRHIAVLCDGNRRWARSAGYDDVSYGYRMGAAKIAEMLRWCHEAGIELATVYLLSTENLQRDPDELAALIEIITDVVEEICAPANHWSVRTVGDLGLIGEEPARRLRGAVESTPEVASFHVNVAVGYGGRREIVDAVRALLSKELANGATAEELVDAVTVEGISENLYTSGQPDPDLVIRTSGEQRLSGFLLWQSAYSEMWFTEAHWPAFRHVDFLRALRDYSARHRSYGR

[17] = tested on: nonreplicating M. tuberculosis (streptomycin-starved 18b); type: cell-based, Mycobacterium tuberculosis; conditions: for effect on nonreplicating bacterial activity (CFU): 7 days
[18] = molecular target: E. coli undecaprenyl diphosphate synthase (UPPS) (Escherichia coli, UniProt P60472); experiment: E. coli UPPS inhibition; type: biochemical
Sequence of E. coli undecaprenyl diphosphate synthase (UPPS) (P60472 whole entry): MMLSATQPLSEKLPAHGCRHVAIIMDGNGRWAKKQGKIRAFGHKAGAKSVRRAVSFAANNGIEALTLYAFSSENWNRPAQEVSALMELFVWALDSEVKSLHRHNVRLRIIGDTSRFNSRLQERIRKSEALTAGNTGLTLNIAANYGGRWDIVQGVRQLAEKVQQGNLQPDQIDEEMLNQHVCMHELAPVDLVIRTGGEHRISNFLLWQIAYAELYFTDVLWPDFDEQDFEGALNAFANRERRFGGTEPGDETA

[19] = molecular target: S. aureus undecaprenyl diphosphate synthase (UPPS) (Staphylococcus aureus, UniProt P60477); experiment: S. aureus UPPS inhibition; type: biochemical
Sequence of S. aureus undecaprenyl diphosphate synthase (UPPS) (P60477 whole entry): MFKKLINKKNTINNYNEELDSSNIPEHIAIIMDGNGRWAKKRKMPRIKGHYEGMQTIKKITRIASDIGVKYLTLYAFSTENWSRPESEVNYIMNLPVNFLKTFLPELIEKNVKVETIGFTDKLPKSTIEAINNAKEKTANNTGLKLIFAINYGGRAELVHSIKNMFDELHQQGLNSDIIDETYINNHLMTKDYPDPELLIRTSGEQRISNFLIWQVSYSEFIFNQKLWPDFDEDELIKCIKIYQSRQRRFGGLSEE

[20] = tested on: M. tuberculosis; conditions: cited from earlier work
[21] = tested on: M. smegmatis; conditions: cited from earlier work
[22] = tested on: E. coli IMVs, ΔpH; experiment: ΔpH collapse in E. coli inverted membrane vesicles; type: biochemical, Escherichia coli; conditions: qualitative
[23] = tested on: M. smegmatis cells, ATP synthesis; experiment: ATP/ADP determination in M. smegmatis cells; type: cell-based, Mycobacterium smegmatis
Method in brief: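 Cells grown 8 h in Middlebrook 7H9-ADC-Tween 80 and diluted to OD600 of 2. Test compounds added at several concentrations, with incubation at 37 °C and 200 rpm. ATP/ADP ratio read with a commercial ADP/ATP ratio kit after 10 and 60 min.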

[24] = molecular target: M. smegmatis MenA (MsMenA) (Mycolicibacterium smegmatis, UniProt A0QR52); conditions: read-out: MenA IC50; same assay as used here; cited from earlier work
Sequence of M. smegmatis MenA (MsMenA) (A0QR52 1-289): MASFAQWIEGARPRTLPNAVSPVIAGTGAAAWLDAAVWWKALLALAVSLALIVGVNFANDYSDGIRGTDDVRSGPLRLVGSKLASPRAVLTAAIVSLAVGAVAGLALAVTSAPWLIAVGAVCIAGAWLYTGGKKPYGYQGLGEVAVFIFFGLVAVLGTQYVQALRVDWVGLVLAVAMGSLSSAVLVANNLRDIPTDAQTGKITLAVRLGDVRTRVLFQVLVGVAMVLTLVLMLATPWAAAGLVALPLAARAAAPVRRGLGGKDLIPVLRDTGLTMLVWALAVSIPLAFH

[25] = read-out: Ca IC50 (in parentheses)
[26] = read-out: Ec IC50 (in parentheses)
[27] = read-out: Bs IC50 (in parentheses)
[28] = read-out: Sc IC50 (in parentheses)
[29] = read-out: Mt MIC (in parentheses)

| Compound | MIC ([1]; read-out: Mt MIC) [µg/mL] | IC50 ([2]; read-out: Ca IC50) [µg/mL] | IC50 [3] [µg/mL] | IC50 ([4]; read-out: Ec IC50) [µg/mL] | IC50 ([5]; read-out: Bs IC50) [µg/mL] | MIC [6] [µg/mL] | IC50 ([7]; read-out: Sc IC50) [µg/mL] | further results |
| --- | --- | --- | --- | --- | --- | --- | --- | --- |
| CC(C)=CCC/C(C)=C/CNC(=O)COC1C2CC3CC(C2)CC1C3 (stereo not drawn) [compound 8] | 0.78 | > 69 | 12 (≈ 34.7 µM) | > 345 | > 69 | > 120 | > 69 | IC50 [2, 25]: > 200 µM; IC50 [4, 26]: > 1000 µM; IC50 [5, 27]: > 200 µM; IC50 [7, 28]: > 200 µM |
| CC(C)=CCC/C(C)=C/CNCCNC1C2CC3CC(C2)CC1C3 (stereo not drawn) [compound 1, SQ109] | 0.1 to 0.2 | 3.3 | 6 (≈ 18.2 µM) | 2.8 | 7.6 | > 120 | – | MIC [1, 29]: 0.3 to 0.6 µM; IC50 [8]: 30.3 µM; IC50 [9]: ≥ 50 µM; activity [10]: ~100 µM; IC50 [11]: ≥ 50 µM; activity [12]: ~100 µM; effect on pH gradient (ΔpH) [13]: collapsed; IC50 [14]: ~30 µg/mL (≈ 90.8 µM); Sc IC50 [7]: 1.1 µg/mL; IC50 [15]: ≥ 50 µM; IC50 [16]: ≥ 50 µM; effect on nonreplicating bacterial activity (CFU) ([17]; 1 μg/mL, absence of MK-4): only a small effect; effect on nonreplicating bacterial activity (CFU) ([17]; 1 μg/mL, presence of 1 mM MK-4): essentially no effect; reduction of cell activity (CFU) ([17]; 10 μg/mL, 7 days exposure, absence of MK-4): ~4 log units; effect on nonreplicating bacterial activity (CFU) ([17]; 10 μg/mL, presence of 1 mM MK-4): small effect; IC50 [18]: ≥ 50 µM; IC50 [19]: ≥ 50 µM |
| CC(C)=CCC/C(C)=C/C[N+](C)(C)CCOC1C2CC3CC(C2)CC1C3.[I-] (stereo not drawn) [compound 7] | 0.78 | 18 | 3.2 | 37 | 4.2 | 8 | 15 | – |
| CC[C@@H](CO)NCCN[C@@H](CC)CO [compound 2, ethambutol] | – | – | – | – | – | – | – | Mt MIC [20]: 2 µg/mL; Ms MIC [21]: 1 µg/mL |
| CC(C)=CCC/C(C)=C/CNCCOc1ccccc1 [compound 11] | 6.2 | 20 | 6.3 (≈ 23 µM) | 60 | 17 | 32 (≈ 117 µM) | 3 | – |
| N#CC(C#N)=NNc1cccc(Cl)c1 [CCCP, m-chlorophenylcarbonyl cyanide phenylhydrazone] | – | – | – | – | – | – | – | effect on pH gradient (ΔpH) [13]: collapsed |
| CC(C)=CCC/C(C)=C/CNCCOC(C)(C)C [compound 10] | 6.2 | > 50 | 45 (≈ 178 µM) | > 126 | > 50 | > 16 | 44 | IC50 [2, 25]: > 198 µM; IC50 [4, 26]: > 498 µM; IC50 [5, 27]: > 198 µM |
| CC(C)=CCC/C(C)=C/COCCNC1C2CC3CC(C2)CC1C3 (stereo not drawn) [compound 4] | ~0.2 | > 66 | 112 (≈ 338 µM) | 4.3 | > 66 | > 120 | > 33 | Mt MIC [1]: 0.19 µg/mL; IC50 [2, 25]: > 199 µM; activity ([10]; human SQS, weak activity): ~100 µM; IC50 [5, 27]: > 199 µM; activity ([12]; SaCrtM, weak activity): ~100 µM; IC50 [7, 28]: > 100 µM |
| CC(C)=CCC/C(C)=C/COCCOC1C2CC3CC(C2)CC1C3 (stereo not drawn) [compound 5] | – | > 66 | 73 (≈ 220 µM) | > 332 | > 66 | > 64 | > 332 | IC50 [2, 25]: > 198 µM; IC50 [4, 26]: > 1000 µM; effect on ΔpH [22]: no effect; IC50 [5, 27]: > 199 µM; IC50 [7, 28]: > 1000 µM |
| CC(C)=CCC/C(C)=C/COCC(=O)NC1C2CC3CC(C2)CC1C3 (stereo not drawn) [compound 9] | 12 | > 69 | 9.3 (≈ 26.9 µM) | > 345 | 17 | > 120 | > 69 | IC50 [2, 25]: > 200 µM; IC50 [4, 26]: > 1000 µM; IC50 [7, 28]: > 200 µM |
| CC(C)(C)c1cc(C=C(C#N)C#N)cc(C(C)(C)C)c1O [SF6847, reference compound] | – | – | – | – | – | – | – | effect on ΔpH [22]: very rapid (seconds) collapse in ΔpH |
| CC(C)=CCC/C(C)=C/CNCCO[C@@H]1C[C@@H]2CC[C@@]1(C)C2(C)C [compound 13] | – | 6.3 | 1.3 (≈ 3.9 µM) | 12 | 1.8 | ~8 (≈ 24 µM) | 1 to 3 | effect on pH gradient (ΔpH) [13]: collapsed; Sc IC50 [7]: 0.89 µg/mL |
| CC(C)=CCC/C(C)=C/CNCCOC1C2CC3CC(C2)CC1C3 (stereo not drawn) [compound 3] | 0.02 to 0.05 | 12 | 10 (≈ 30.2 µM) | 2.8 | 16 | ~8 (≈ 24.1 µM) | 1.8 | MIC [1, 29]: 0.06 to 0.15 µM; activity ([10]; human SQS, weak activity): ~100 µM; activity ([12]; SaCrtM, weak activity): ~100 µM; effect on ATP synthesis [23]: inhibition of ATP synthesis |
| CC(C)[C@@H]1NC(=O)[C@H](C)OC(=O)[C@@H](C(C)C)NC(=O)[C@@H](C(C)C)OC(=O)[C@H](C(C)C)NC(=O)[C@H](C)OC(=O)[C@@H](C(C)C)NC(=O)[C@@H](C(C)C)OC(=O)[C@H](C(C)C)NC(=O)[C@H](C)OC(=O)[C@@H](C(C)C)NC(=O)[C@@H](C(C)C)OC1=O [valinomycin] | – | – | – | – | – | – | – | effect on pH gradient (ΔpH) [13]: no effect |
| CC(C)=CCC/C(C)=C/CNCCCOC1C2CC3CC(C2)CC1C3 (stereo not drawn) [compound 6] | 1.6 | 6.5 | 3.4 (≈ 9.84 µM) | 2.3 | 3 | ~8 (≈ 23.2 µM) | 2.7 | – |
| CC(C)=CCC/C(C)=C/CNCCOc1cccc2ccccc12 [compound 12] | 6.2 | 12 | 7.1 (≈ 21.9 µM) | 15 | 2.4 | ~8 (≈ 24.7 µM) | 3.7 | – |
| C=CCN(C)CCCCCCOc1ccc(C(=O)c2ccc(Br)cc2)c(F)c1 [Ro 48-8071] | – | – | – | – | – | – | – | IC50 [24]: 9 µM |
| CO[C@@H]1C[C@@H](C[C@H]2CC[C@H](C)[C@H]([C@@H](C)C(=O)O)O2)O[C@]2(O[C@](C)([C@H]3CC[C@@](C)([C@@H]4O[C@@H]([C@H]5O[C@@](O)(CO)[C@H](C)C[C@@H]5C)C[C@@H]4C)O3)C[C@H]2C)[C@@H]1C [nigericin] | – | – | – | – | – | – | – | effect on pH gradient (ΔpH) [13]: collapsed |
